Measured values of several laboratories.
Each line is one published result; the experiments were not run side by side. Converted amounts (≈) assume the structure as drawn.
Organism: Staphylococcus epidermidis

O=C(O)c1cn(C2CC2)c2cc(N3CCNCC3)c(F)cc2c1=O — MIC (microbial growth; DSM28765): 0.25 µg/mL
O=C(O)CN1C(=O)/C(=C/c2ccc(-c3ccc(N(c4ccccc4)c4ccccc4)cc3)c3ccccc23)NC1=S — MIC (microbial growth, broth dilution; ATCC12228): > 1000 µg/mL
CCOC(=O)c1c(N)csc1-c1cn(-c2ccccc2)nc1-c1ccc(C)cc1 — MBC (microbial killing, broth dilution): 0.125 µg/mL (≈ 0.31 µM)
CO[C@@H](C(N)=O)[C@H](NC(=O)c1ccc(NC(=O)c2ccc(C#N)cc2)cc1)C(=O)Nc1ccc(C(=O)Nc2ccc(C(=O)Nc3ccc(C(=O)O)cc3)c(O)c2OC(C)C)cc1 — MIC (microbial growth; DSM28765): ≤ 0.03 µg/mL
O=C1NC(=S)N/C1=C\c1ccc(-c2ccc(N(c3ccccc3)c3ccccc3)cc2)cc1 — MIC (microbial growth, broth dilution; ATCC12228): > 1000 µg/mL
C/C(=C\c1ccc(C#N)cc1)C(=O)Nc1ccc(C(=O)N[C@@H](CC(N)=O)C(=O)Nc2ccc(C(=O)Nc3ccc(C(=O)Nc4ccc(C(=O)O)cc4)c(O)c3OC(C)C)cc2)cc1 — MIC (microbial growth; DSM28765): ≤ 0.03 µg/mL
O=C(O)c1cn(C2CC2)c2cc(N3CCNCC3)c(F)cc2c1=O — MBC (microbial killing, broth dilution): 0.5 µg/mL (≈ 1.51 µM)
CC(C)Oc1c(NC(=O)c2ccc(NC(=O)[C@H](CC(N)=O)NC(=O)c3ccc(NC(=O)c4ccc(C#N)cn4)cc3)cc2)ccc(C(=O)Nc2ccc(C(=O)O)cc2)c1O — MIC (microbial growth; DSM28765): 1 µg/mL
O=S(=O)(O)c1cc(O)c(N=Nc2ccc3ccccc3c2O)c2ccccc12 — MIC50 (microbial growth, broth dilution; 24 h): 63 µM (≈ 24.8 µg/mL)
O=C1NC(=S)N/C1=C\c1ccc(-c2ccc(N(c3ccccc3)c3ccccc3)cc2)c2ccccc12 — MIC (microbial growth, broth dilution; ATCC12228): > 1000 µg/mL
N#CC(=Cc1ccccc1O)C1=NC(=O)C(=Cc2cn(-c3ccccc3)nc2-c2ccccc2)S1 — MBC (microbial killing, broth dilution): 0.25 µg/mL (≈ 0.527 µM)
O=C1NC(=S)S/C1=C\c1ccc(-c2ccc(N(c3ccccc3)c3ccccc3)cc2)c2ccccc12 — MIC (microbial growth, broth dilution; ATCC12228): 1000 µg/mL
CN(C)[C@@H]1C(O)=C(C(N)=O)C(=O)[C@@]2(O)C(O)=C3C(=O)c4c(O)cccc4[C@@](C)(O)[C@H]3C[C@@H]12 — MIC (microbial growth, broth dilution; 12228): 100 µM
